Bioassay records from PubChem BioAssay.
The list is not random: actives were taken first. Their share in the collection is about 2%.
UCH37 inh: inhibitors of human deubiquitinating enzyme UCH37; AID 588478; purified proteasome/UCH37, Ub-AMC cleavage fluorescence; inhibition, % (no concentration beside the values); actives 0.33% (n = 330,000);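 active means mean inhibition over replicate wells above about 20%, limit read from the data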
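Assay system: Proteasome-bound UCH37. Buffer or medium: pH 7.4 Tris-HCl (50 mM) with ovalbumin, ATP-MgCl2, DTT. Incubation: 30 min preincubation with enzyme, 25 min cleavage at room temperature. Measured by: fluorescence, ex 355 nm, em 460 nm. Read-out basis: percent inhibition. Control set: wells without proteasome as full block, compound-free enzyme plus substrate as uninhibited.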
PP5 inh: PP5 (human) phosphatase inhibition; purified PP5c, OMFP substrate fluorescence; inhibition, % at 6.7 µM; actives 0.18% (n = 320,000);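 active means inhibition above the campaign's mean inhibition across all tested compounds plus 3 SD, cut at about 9.5% in these data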
CTSL1 counter: counter-screen for PFM18AAP inhibitors: inhibitors of F. hepatica cathepsin L1; recombinant F. hepatica cathepsin L1, Z-Leu-Arg-MCA fluorescence; actives 0.49% (n = 300,000); inhibition, % at 5.96 µM;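 active means inhibition above the mean of all tested compounds plus 3 SD, set per screening campaign, cut at about 17% in these data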
PAD4 FP inh: PAD4 (human) enzyme inhibition. Q9UM07. actives 0.41% (n = 330,000). inhibition, % at 6.36 µM. AID 485272. recombinant PAD4, RCA probe fluorescence polarization;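 active means percent inhibition above a cutoff equal to the mean of all tested compounds plus 3 SD, cut at about 15% in these data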
Target sequence (Q9UM07 whole entry, looked up): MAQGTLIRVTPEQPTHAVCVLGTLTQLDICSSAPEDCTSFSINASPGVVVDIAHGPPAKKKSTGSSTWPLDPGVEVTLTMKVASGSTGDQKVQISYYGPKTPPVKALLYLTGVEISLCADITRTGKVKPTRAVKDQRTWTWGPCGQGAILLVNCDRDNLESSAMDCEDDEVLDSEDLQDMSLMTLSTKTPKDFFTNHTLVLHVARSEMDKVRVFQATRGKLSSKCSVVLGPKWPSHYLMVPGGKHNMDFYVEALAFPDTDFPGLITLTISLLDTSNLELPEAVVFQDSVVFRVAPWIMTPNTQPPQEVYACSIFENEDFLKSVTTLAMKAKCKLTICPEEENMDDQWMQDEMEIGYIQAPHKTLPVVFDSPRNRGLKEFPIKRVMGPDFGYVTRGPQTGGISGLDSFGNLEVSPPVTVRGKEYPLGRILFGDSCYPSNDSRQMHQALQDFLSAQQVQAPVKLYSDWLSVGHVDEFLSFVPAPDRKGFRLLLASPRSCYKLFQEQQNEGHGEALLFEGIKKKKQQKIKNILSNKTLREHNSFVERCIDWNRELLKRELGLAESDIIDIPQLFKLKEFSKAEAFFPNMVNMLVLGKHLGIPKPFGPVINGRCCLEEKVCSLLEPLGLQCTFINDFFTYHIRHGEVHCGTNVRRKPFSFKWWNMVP
Apaf1 inhib: blocks human Apaf-1 apoptosome activity. O14727. inhibition, % at 20 µM. reconstituted apoptosome caspase-3 activity, DEVD-Rh110 fluorescence. actives 0.71% (n = 330,000); active means inhibition of at least 40% at 20 µM
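Material: biochemical Apaf-1 apoptosome reconstitution. Medium: Hepes buffer, pH 7.5. Also added: cytochrome c activation, bis-DEVD rhodamine 110 substrate. Timing: 30 min compound preincubation, 50 min activation, room temperature. Measured by: rhodamine 110 fluorescence at Ex 480/Em 540 nm.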
GSTO1 inh: counter-screen for RBBP9 inhibitors: inhibitors of human GSTO1 | P78417 | recombinant GSTO1, activity-based probe fluorescence polarization | inhibition, % at 5.96 µM | actives 1.1% (n = 300,000) | AID 1974;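 active means inhibition above the campaign mean inhibition plus 3 SD, cut at about 35% in these data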
GSTO1 inh conf: GSTO1 (human) inhibition, confirmation; inhibition, % at 5.96 µM; shares compounds with GSTO1 inh; actives 54% (n = 2,400); recombinant GSTO1, probe fluorescence polarization;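 active means inhibition above the primary screen's cutoff, its mean inhibition plus 3 SD, cut at about 35% in these data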;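 further: loss of polarization as inhibitors block binding of rhodamine sulfonate ester activity probe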
GSTO1 recomb ABPP: blocks recombinant human glutathione S-transferase omega 1. shares compounds with GSTO1 inh. recombinant GSTO1, gel ABPP SE-Rh probe fluorescence. inhibition, % at 1 µM. actives 30% (n = 130). AID 463110;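 active means inhibition of the enzyme GSTO1 above about 75%, limit read from the data; inactive means inhibition below that limit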
Of the large screens only hits and unclear results are named; the others gave an inactive call (follow-up assays come after a bar, where shown).

N#Cc1c(SCC(=O)Nc2ccc(C(F)(F)F)cc2)sc2c(O)cc(=O)[nH]c12	none
Cc1nn(C)cc1C=NNC(=O)c1sc2ccccc2c1Cl	none (no result: PP5 inh, CTSL1 counter, PAD4 FP inh, Apaf1 inhib, GSTO1 inh)
O=C(Nc1ccc(S(=O)(=O)O)cc1)c1ccc2c(c1)S(=O)(=O)c1ccccc1C2=O	none
COC(=O)CCC(=O)OC1(C)C(=O)C=C2C=C(C3CC3)N(Cc3ccc4c(c3)OCO4)C=C2C1=O (configuration not stated)	GSTO1 inh 44 (no result: UCH37 inh) | GSTO1 inh conf inactive
Oc1ccc(/C=N/N2CCCCC2)cc1O	GSTO1 inh 40 (no result: UCH37 inh) | GSTO1 inh conf inactive
CCCCCCN(C(=O)CCCCCN1C(=O)NC(c2ccc(-c3ccccc3)cc2)C(C(=O)OCc2ccccc2)=C1C)C(C)C(=O)NCCCC (configuration not stated)	none
COC(=O)c1ccccc1NC(=O)C1CCN(S(=O)(=O)c2cc(C)ccc2OC)CC1	GSTO1 inh 74 | GSTO1 inh conf inactive
Brc1cc2c(cc1-c1nc3ccccc3s1)OCO2	none
Cc1nn(C)cc1C=NO	none (no result: PP5 inh, CTSL1 counter, PAD4 FP inh, Apaf1 inhib, GSTO1 inh)
O=C(CSc1ccc(Cl)cc1)NC1=NN(c2ccccc2)C(=O)C1	PAD4 FP inh 15, GSTO1 inh 42 | GSTO1 inh conf inactive
Cn1nc(C(=O)NCC2CCCO2)c2ccccc2c1=O (configuration not stated)	GSTO1 inh 75 | GSTO1 inh conf inactive
COC(CN(C(=O)CCl)C(C(=O)NC1CCCCC1)c1ccc(Cl)cc1)OC (configuration not stated)	CTSL1 counter 82, GSTO1 inh 73 | GSTO1 inh conf 98 | GSTO1 recomb ABPP inactive
CCC1=NNc2cccc3c(OC)ccc1c23	PAD4 FP inh 37, Apaf1 inhib 52, GSTO1 inh 73 | GSTO1 inh conf inactive
CCOC(=O)c1c(C)[nH]c(C)c1C(=O)COC(=O)c1cccc(S(=O)(=O)NC)c1	GSTO1 inh 40 | GSTO1 inh conf inactive
COc1ccc(C2C(C#N)=C(N)Oc3n[nH]c(-c4ccccn4)c32)c(OC)c1OC (configuration not stated)	GSTO1 inh 43 | GSTO1 inh conf inactive
O=C1CCC(=O)c2ccc3c4c(ccc1c24)CC3	none (no result: PP5 inh, CTSL1 counter, PAD4 FP inh, Apaf1 inhib, GSTO1 inh)
CCN(CC)c1ccc(/C=C2\C(=O)N(c3nnc(C)c(=O)[nH]3)N=C2C)cc1	GSTO1 inh 40.5 | GSTO1 inh conf inactive
c1ccc(COc2cccc(CNCc3cccnc3)c2)cc1	none
COc1ccc(C(C(=O)NC2CCCCC2)N(C(=O)CCl)c2ccc(Cl)cc2)cc1 (configuration not stated)	GSTO1 inh 97 | GSTO1 inh conf 89 | GSTO1 recomb ABPP 91
COc1cc(/C=N/NC(=O)c2cccnc2)ccc1OCC(=O)N1CCOCC1	none (no result: UCH37 inh)
CC(NC(=O)CC(c1ccccc1)c1cc(Cl)ccc1O)c1ccccc1 (configuration not stated)	none (no result: UCH37 inh, Apaf1 inhib)
Cc1cnc2c(c1)C(=O)c1ccccc1-2	none
Cc1nn(C)c(C)c1N1C(=O)c2cccc3c(Br)ccc(c23)C1=O	none
COC(=O)C1(C)Cc2cc(OC(C)=O)c(OC(C)=O)cc2N1 (configuration not stated)	GSTO1 inh 66 (no result: UCH37 inh) | GSTO1 inh conf inactive
CCCN1C(=S)c2ccccc2C1c1ccccc1 (configuration not stated)	GSTO1 inh 60 | GSTO1 inh conf inactive
CCCCCCCCCCCC1=C(O)C(=O)C=C(O)C1=O	GSTO1 inh 79 (no result: Apaf1 inhib) | GSTO1 inh conf 66
COc1cc(C=N/N=C2/NC(=O)C(CC(=O)O)S2)ccc1OCc1ccc(Cl)cc1 (configuration not stated)	none (no result: PP5 inh, CTSL1 counter, PAD4 FP inh, Apaf1 inhib, GSTO1 inh)
NS(=O)(=O)c1ccc(CCNC(=O)c2ccc([N+](=O)[O-])s2)cc1	GSTO1 inh 50 | GSTO1 inh conf inactive
C#CCOCCOCCOCCNc1nc(N2CCN(C(=O)C(Cc3ccc(O)cc3)n3cc(C(N)CC(C)C)nn3)CC2)nc(N2CCN(C(=O)C(Cc3cc4ccccc4[nH]3)n3cc(C(N)Cc4ccc(O)cc4)nn3)CC2)n1 (configuration not stated)	none
C#CCOCCOCCOCCNc1nc(N2CCN(C(=O)[C@H]([C@@H](C)CC)n3cc([C@@H](N)CO)nn3)CC2)nc(N2CCN(C(=O)[C@H](CCCCN)n3cc([C@@H](N)C(C)CC)nn3)CC2)n1 (some centres not stated)	none
O=C(O)c1[nH]c2ccccc2c1C(c1ccccc1)c1c(C(=O)O)[nH]c2ccccc12	GSTO1 inh 37.6 | GSTO1 inh conf inactive
O=C(c1cccs1)c1no[n+]([O-])c1C(=O)c1cccs1	none
COc1ccc(C2CC(=O)N(C)c3ccccc3S2)cc1 (configuration not stated)	GSTO1 inh 47 | GSTO1 inh conf inactive
CCCCCCOc1ccc(C=NNC(=O)C2CC2)cc1	none (no result: PP5 inh, CTSL1 counter, PAD4 FP inh, Apaf1 inhib, GSTO1 inh)
CCC(=O)Nc1c(C#N)c2nc3ccccc3nc2n1-c1ccccc1C	none
O=C(NC1CCCCC1)C(c1ccccc1F)N(Cc1ccco1)C(=O)c1ccccn1 (configuration not stated)	GSTO1 inh 38 | GSTO1 inh conf inactive
O=c1[nH]c2ccc(Br)cc2c(-c2ccccc2)c1CN1CCOCC1	GSTO1 inh 64 | GSTO1 inh conf inactive
COC(=O)[C@@H]1CC[C@H](C)[C@@H](c2ccc(C)cc2)N1C(=O)c1ccc(C=NOCC[C@@H]2C=C[C@H](OC(C)=O)[C@@H](COC(C)=O)O2)cc1	none (no result: PP5 inh, CTSL1 counter, PAD4 FP inh, Apaf1 inhib, GSTO1 inh)
Cc1cc(C(=O)NN=C2CC(=O)CC(C)(C)C2)c(C)n1-c1ccc(F)cc1	none (no result: PP5 inh, CTSL1 counter, PAD4 FP inh, Apaf1 inhib, GSTO1 inh)
COC(=O)c1cccc2c1NC(=O)C2=O	CTSL1 counter 17.0, GSTO1 inh 50.5 | GSTO1 inh conf inactive
COc1cc(OC)cc(C(=O)NCC(=O)OCC(=O)c2cc(OC)ccc2OC)c1	none
C=CCN=c1scc(C)n1/N=C/c1ccc(O)c(O)c1	GSTO1 inh 95 (no result: UCH37 inh) | GSTO1 inh conf inactive
O=C(CCC(=O)NN=Cc1ccco1)NN=Cc1ccco1	none (no result: PP5 inh, CTSL1 counter, PAD4 FP inh, Apaf1 inhib, GSTO1 inh)
O=c1cc2oc3cc(O)c(O)cc3c(-c3ccccc3[N+](=O)[O-])c-2cc1O	GSTO1 inh 50 | GSTO1 inh conf 41
Cc1ccc(NC(=O)Cc2nc(CCl)cs2)cc1	GSTO1 inh 58 | GSTO1 inh conf 95 | GSTO1 recomb ABPP 87
C=CCSC1=N/C(=C\C=C\c2ccco2)C(=O)S1	GSTO1 inh 45 (no result: UCH37 inh) | GSTO1 inh conf inactive
O=S(=O)(c1ccc2ccccc2c1)N(CC1CO1)c1ccccc1 (configuration not stated)	GSTO1 inh 69.7 | GSTO1 inh conf 92.3 | GSTO1 recomb ABPP inactive
COc1ccc(NC(=S)NC(NC(=O)CCl)C(Cl)(Cl)Cl)c([N+](=O)[O-])c1 (configuration not stated)	GSTO1 inh 92 | GSTO1 inh conf 97
CC(C)C1=CC2=CCC3C(C)(C(=O)O)CCCC3(C)C2CC1 (configuration not stated) (tested in a mixture with another compound)	GSTO1 inh 39 (no result: UCH37 inh) | GSTO1 inh conf inactive
O=C(CCC1CCCCC1)NCCN1C2=NC[C@H](Cc3ccccc3)N2C[C@H]1Cc1ccc(O)cc1	none
C#CCOCCOCCOCCNc1nc(N2CCN(C(=O)[C@H]([C@@H](C)CC)n3cc([C@@H](N)CO)nn3)CC2)nc(N2CCN(C(=O)[C@H](Cc3ccc(O)cc3)n3cc([C@@H](N)CC(C)C)nn3)CC2)n1	none
Cc1nn(C)c(C(=O)NN=Cc2cccnc2)c1Br	none (no result: PP5 inh, CTSL1 counter, PAD4 FP inh, Apaf1 inhib, GSTO1 inh)
COc1ccc(CCNC(=O)c2noc(C(C)C)c2[N+](=O)[O-])cc1OC	GSTO1 inh 39 | GSTO1 inh conf inactive
CC1C2CC(CC2=NNC(=O)c2cccs2)C1(C)C (configuration not stated)	none (no result: PP5 inh, CTSL1 counter, PAD4 FP inh, Apaf1 inhib, GSTO1 inh)
CC1CN(Cc2c(O)ccc3c(=O)c(-c4ccccc4)coc23)CC(C)O1 (configuration not stated)	none
